Test results published in ChEMBL document CHEMBL1153954, “Promiscuous aggregate-based inhibitors promote enzyme unfolding” (J Med Chem, 2009).
Active and inactive are the calls of the source. No cut-off for these calls is given here.

Target: AmpC (Escherichia coli) (UniProt Q83TT7)
Assay: Inhibition of Escherichia coli AmpC assessed as induction of protein unfolding measured by trypsin mediated degradation of compound-AmpC enzyme complex at 250 uM after 15 mins by gel electrophoresis
Procedure, shortened: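 AmpC β-lactamase (0.5 μM) in 50 mM KPi, pH 7.0, with or without aggregator at 250 μM (1% DMSO final). Trypsin (0.01 or 0.025 mg/mL) added after 5 min. Digestion ran at room temperature for 0 min to 4 h. Samples were boiled 2 min in DTT-containing loading buffer, run on SDS-PAGE, and the β-lactamase band was scored against compound-free enzyme.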

Chain of AmpC (Escherichia coli) (Q83TT7 as listed by the source): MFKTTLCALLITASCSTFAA

Activity: Active
SMILES: O=S(=O)(O)c1cc(O)c(/N=N/c2ccc3ccccc3c2O)c2ccccc12
